Screens: PubChem BioAssay, several laboratories
V-ATPase pHluor = regulators of yeast V-ATPase proton transport | S. cerevisiae, pHLuorin cytosolic pH fluorescence | response, % at 10 µM | hit rate 0.37% among 350,000 | AID 504577; in the data active means response mostly above about 7.3%, no sharp cut-off; inactive means mostly below about 5.4%; further: actives read high
UPR XBP1 act = adaptive UPR (XBP1) activation; CHO-XBP1 luciferase reporter, IRE1-XBP1 UPR activation, luminescence; percent of tunicamycin response, DMSO as zero; activation, % at 20 µM; hit rate 0.33% among 330,000;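 active means versus positive control, 20 µM dose yields 30% or more activation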;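 further: 100% = tunicamycin at 10 µg/mL and 0% = DMSO only wells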
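Signal: luciferase luminescence; Assay system: CHO-XBP1 luciferase reporter cells; Amount: one thousand reporter cells per well; Dosing: 20 µM single concentration, DMSO 1%; Benchmarks: high control tunicamycin 10 µg/mL final, low control DMSO vehicle only; Schedule: 6 h compound exposure at 37 °C, 5% CO2; Evaluation: percent activation relative to tunicamycin reference.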
CHOP UPR activ = activators of apoptotic arm of unfolded protein response (CHOP) | hit rate 0.34% among 330,000 | CHO-CHOP luciferase reporter, UPR activation, luminescence; percent of tunicamycin response over DMSO baseline | activation, % at 10 µM | AID 449763;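 active means at 10 µM dose, activation of 40% or more, normalized to positive control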;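 further: 100% = tunicamycin at 10 µg/mL and 0% = DMSO alone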
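Dosing – one dose, 10 µM in 0.5% DMSO · System – CHO-CHOP cells, stable luciferase reporter of PERK-eIF2a-CHOP signalling · Input – 500 cells/well · Control set – tunicamycin 10 µg/mL final as positive, DMSO-only wells as negative · Timing – 6 h compound treatment, 37 °C · Measure – % activation vs tunicamycin · Technique – luminescence read with Steady-Glo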
CHOP inh = inhibitors of CHOP induction in ER stress response. CHO-K1 CHOP-promoter luciferase, tunicamycin-induced, 15-18 h. inhibition, % at 10 µM. hit rate 3.8% among 220,000;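 active means compounds that reduced the stress-induced luciferase reporter signal by more than about 70% of percent inhibition, limit read from the data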;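 further: 0% = tunicamycin plus vehicle and 100% = wells without tunicamycin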
Tb MetRS inh = Trypanosoma brucei MetRS inhibition. purified T. brucei MetRS, ATP depletion, Kinase-Glo luminescence. inhibition, % at 11.9 µM. hit rate 0.4% among 360,000. AID 624268;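 active means inhibition above a per-plate cutoff of the control wells' mean inhibition plus 3 SD, cut at about 5.5% in these data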;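 further: 0% = DMSO wells median and 100% = median of wells with control inhibitor compound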
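Dosing: 11.9 µM single point; system: parasite MetRS enzyme; technique: luminescence of leftover ATP; times: 15 min enzyme-compound preincubation, 2 h reaction, 10 min detection, 25 °C; replicates: each compound tested once; read-out basis: percent inhibition relative to median high and low control wells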
VATPase regulator = modulates yeast V-ATPase proton transport | shares compounds with V-ATPase pHluor | S. cerevisiae pHLuorin cytosolic pH | response, % at 10 µM | hit rate 2% among 980 | AID 602197; in the data active means response above about 24%;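 further: plate controls were vehicle wells for no effect and positive control wells for full effect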
* marks the source's active call; other numbers are inactive results; / = not tested or not shown. This excerpt belongs to a sample that is enriched for hits.

SMILES | V-ATPase pHluor | UPR XBP1 act | CHOP UPR activ | CHOP inh | Tb MetRS inh | VATPase regulator
COC(=O)c1[nH]c2cc(C)ccc2c1NC(=O)CN1CCOCC1 | -1 | 0 | 1 | 12 | 0 | /
Cc1nnc(NC(=O)Oc2ccccc2)s1 | -1 | -2 | 1 | 13 | -1 | /
NC(N)=NN=C1c2ccccc2-c2ccccc21 | 201* | -3 | -1 | / | -1 | -5
O=Nc1c(O)n(Cc2ccc(Cl)cc2)c2ccccc12 | -4 | 0 | 0 | 16 | 0 | /
C[C@H](CO)N1C[C@H](C)[C@@H](CN(C)S(C)(=O)=O)Oc2ccc(NC(=O)CCC(F)(F)F)cc2C1=O | 3 | -3 | 1 | / | 0 | /
O=S(=O)(c1ccc(Cl)nc1)N1CCc2ccccc21 | 12* | -2 | 2 | -3 | 0 | 1
CCCN(C(=O)COc1ccc(C(C)=O)cc1OC)C1CCS(=O)(=O)C1 (stereo not drawn) | 10* | -2 | 2 | / | 0 | -5
O=C(NCC1CCCCC1)c1ccccc1[N+](=O)[O-] | 13* | -5 | 2 | / | -2 | 1
Cc1ccc(C(=O)OCCc2sc[n+](Cc3ccccc3)c2C)cc1 | 47* | 0 | 4 | 4 | -1 | 2
C=CC[C@@H](CC(=O)N(CCO)Cc1ccccc1)C(=O)N[C@@H](C)COC(=O)[C@@H](CC=C)CC(=O)OC(C)(C)C | 14* | -2 | -1 | / | 0 | 5
COc1ccccc1NC(=O)c1ccccc1S(=O)(=O)c1ccccc1[N+](=O)[O-] | 11* | -1 | 2 | 26 | -1 | 6
c1ccc(-c2nc3ccccc3o2)nc1 | -1 | 9 | 1 | -2 | 0 | /
CCOC(=O)Cn1c(=O)n(CC(=O)OCC)c2ccccc21 | 2 | 1 | 9 | 16 | -1 | -2
CCC(CC)c1nnc(NC(=O)Oc2ccccc2)s1 | 17* | 1 | -2 | 32 | -1 | 3
Cn1cccc1C(=O)OCC(=O)N1CCN(c2ccccc2)CC1 | 9.8* | -1 | 3 | / | 0 | 3
O=C1C=C(c2ccc(C(=O)O)cc2)C[C@@H](c2ccc(F)cc2)C1 | 9.7* | 0 | 5 | / | 0 | -1
CCCCCc1c(C)nc(N2CCc3ccccc3C2)[nH]c1=O | 4 | / | / | 44 | 0 | /
O=C(NCc1ccc2c(c1)OCO2)c1ccc(CS(=O)(=O)Cc2cccc(Cl)c2)o1 | -1 | -2 | -4 | 29 | 1 | /
COC(=O)COc1ccc2c(c1)O/C(=C\c1cccc([N+](=O)[O-])c1)C2=O | 13* | -6 | 3 | / | 0 | 3
COC(=O)[C@]12CCCCC=C1N(Cc1ccccc1)C(=O)[C@H](CC(=O)N1CCC(c3ccccc3)CC1)C2 | / | / | / | / | 0 | /
COC(=O)Cn1c(=O)c(C)nc2ccccc21 | -2 | -1 | 0 | -14 | 0 | -3
O=C(NCC(c1ccco1)N1CCc2ccccc2C1)C(=O)Nc1ccc(F)cc1F (stereo not drawn) | 3 | 0 | 0 | / | 0 | /
c1cnc(N2CCSCC2)nc1 | 10* | -1 | -4 | 14 | -1 | -1
CCOc1ccc(NC(=O)Cn2nnc(-c3ccccc3NC(=O)CC)n2)cc1 | 2 | 0 | 0 | -6 | -1 | /
CN1CCN(c2nc3c(c(=O)n(C)c(=O)n3C)n2Cc2ccc(Cl)cc2)CC1 | 8.0* | -4 | -1 | / | 0 | -8
SMILES | V-ATPase pHluor | UPR XBP1 act | CHOP UPR activ | CHOP inh | Tb MetRS inh | VATPase regulator
CCOC(=O)N=Nc1c(O)n(CC(=O)OC)c2ccccc12 | 5 | -3 | 2 | 0 | 0 | 2
COc1ccc2nc(NC(=O)CCN3C(=S)NC(C)(C)CC3C)sc2c1 (stereo not drawn) | -2 | -2 | 2 | -5 | 0 | /
CCOC(=S)SCC(=O)N1CCc2cc(OC)c(OC)cc2C1C1C(=O)CC(C)(C)CC1=O (stereo not drawn) | 20* | -2 | -1 | 26 | 0 | -3
CC(=O)c1sc(=S)n(-c2ccc(Cl)cc2)c1C | 0 | 0 | 1 | 8 | 0 | 4
O=C1/C(=C/c2ccccc2)Nc2ccccc21 | 0 | 5 | 1 | -192 | -1 | /
COc1ccc(NS(=O)(=O)c2ccc(NC(=S)NC(=O)c3ccc(Br)cc3)cc2)nn1 | -1 | 1 | 3 | 17 | 0 | /
Cc1cc(C)cc(NS(=O)(=O)c2ccc3oc(=O)ccc3c2)c1 | 14* | -3 | -1 | 47 | 0 | 3
COc1ccccc1NS(=O)(=O)c1cccc(NC(=O)NCCCl)c1 | -1 | -1 | 0 | 15 | -1 | /
O=C(CN1CCN(c2ccccc2O)CC1)Nc1ccc2c(c1)CCC2 | -3 | 4 | 0 | 12 | -1 | /
O=C(Cn1cnc2ccccc2c1=O)Nc1ccc(N2CCOCC2)cc1 | 4 | 4 | -2 | 10 | 0 | /
COC(=O)c1ccc(CNC(=O)c2ccc3c(c2)S(=O)(=O)N=C2CCCCCN23)cc1 | 11* | -3 | 1 | / | 0 | -1
COC(=O)Nc1nc(-c2ccccc2)c(C(=O)c2ccc(Cl)cc2)s1 | 7 | 16 | -2 | 12 | -1 | /
Cc1ccc2c(c1)C(=O)C(=O)N2CC(=O)Nc1ccccc1NC(=O)c1ccccn1 | -1 | 5 | -1 | -20 | 0 | /
Cc1cc(NC(=O)CCC(=O)N(CC(=O)NC2CCCC2)Cc2ccc3c(c2)OCO3)no1 | 9.7* | -2 | -2 | 8 | 0 | -1
CCN1CCN(CCCNC(=O)Cn2nc(C)n3nc(-c4ccccc4)cc3c2=O)CC1 | 19* | 0 | 2 | / | 0 | 2
CC(=O)Nc1ccc(S(=O)(=O)NNC(=O)COc2ccc(Cl)cc2Cl)cc1 | 13* | -1 | -1 | 11 | 0 | 4
CC(=O)c1nn(-c2cccc(Br)c2)cc1C(=O)c1ccc(C)cc1 | 3 | -2 | -1 | 50 | -1 | /
CC(C)NC(=O)C1CCN(C(=O)c2cc3sccc3n2Cc2ccc(F)cc2)CC1 | -2 | -3 | 15 | 51 | 0 | /
Cc1nc2ccsc2c(=O)n1-c1ccc(Cl)cc1 | -2 | 0 | -2 | 18 | 0 | -1
CCOC(=O)Cn1c(C)nc2ccccc21 | 3 | -2 | -1 | 11 | -1 | -7
O=S(N1CCCCC1)C12CC3CC(CC(C3)C1)C2 (stereo not drawn) | 15* | 0 | -1 | -1 | 2 | 2
CC(=O)c1ccccc1OCCCCN1CCCCC1 | 1 | -2 | 3 | / | 0 | /
C#CCSc1cc(C(F)(F)F)nc(-c2ccccn2)n1 | -11 | -1 | 0 | 14 | 0 | /
CN(CC(=O)Nc1ccc(F)cc1)CC(=O)NC1CCCCC1 | -4 | 0 | 0 | / | 0 | /
